# From PubChem BioAssay
# Compounds with a hit are over-represented: about 2.4% of the library has one in this group of screens.
# Runt-SMMHC FRET: blocks binding of human RUNX1 Runt domain to CBFb-SMMHC | Cerulean-Runt/Venus-CBFb-SMMHC FRET ratio 530/480, 1 h | inhibition, % at 20 µM | 220,000 tested, 0.74% active | AID 1434;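 active means mean inhibition across duplicate retests at 20 µM reaching about 50%, limit read from the data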;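 further: 0% = DMSO wells and 100% = wells with excess untagged CBFb-SMMHC; inhibitors lower the FRET ratio by blocking Runt binding to CBFb-SMMHC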
# LANA-H2A inh: blocks KSHV LANA binding to histone H2A/H2B; Q9QR71; cell-free LANA-H2A/H2B peptide, fluorescence polarization; inhibition, % (test concentration not listed); 320,000 tested, 0.6% active; AID 2629; in the data active means inhibition mostly above about 10%, no sharp cut-off; inactive means mostly below about 6.7%
# Runt-CBFb FRET: Runt domain-CBFb interaction inhibition; AID 1496; inhibition, % at 20 µM; 220,000 tested, 0.46% active; Q01196+Q13951; Cerulean-Runt/Venus-CBFb FRET ratio 530/480, 1 h;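 active means inhibition over about 50% at 20 µM in the single-dose screen, limit read from the data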;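 further: 0% = DMSO wells and 100% = excess unlabeled CBFb competitor control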
#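 Reagent – Venus-CBFb binding partner, 100 nM · Assay system – Cerulean-tagged RUNX1 Runt domain (FRET donor) fusion protein · Input – 100 nM per protein · Incubation – two 1 h room-temperature incubations shielded from light · Measured by – FRET fluorescence · Medium – Tris buffer pH 7.5 with salts and BSA · Benchmarks – unlabeled CBFb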
# MEX-5 binding: C. elegans MEX-5 TCR-2 RNA binding activity | MEX-5/FITC-TCR2 RNA binding, fluorescence polarization; hits give low values | activity score (negative = inhibition of binding), % at 10 µM | 300,000 tested, 0.38% active;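 active means inhibition past about -25% in most replicates, and total fluorescence under double the plate's negative control median, limit read from the data; inconclusive means replicates evenly split on the limit, or fluorescence at least double controls; inactive means too little inhibition in most replicates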;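 further: 0% = DMSO and -100% = 5 µM competing unlabeled TCR2 RNA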
# Target sequence (Q9XUB2 whole entry, looked up): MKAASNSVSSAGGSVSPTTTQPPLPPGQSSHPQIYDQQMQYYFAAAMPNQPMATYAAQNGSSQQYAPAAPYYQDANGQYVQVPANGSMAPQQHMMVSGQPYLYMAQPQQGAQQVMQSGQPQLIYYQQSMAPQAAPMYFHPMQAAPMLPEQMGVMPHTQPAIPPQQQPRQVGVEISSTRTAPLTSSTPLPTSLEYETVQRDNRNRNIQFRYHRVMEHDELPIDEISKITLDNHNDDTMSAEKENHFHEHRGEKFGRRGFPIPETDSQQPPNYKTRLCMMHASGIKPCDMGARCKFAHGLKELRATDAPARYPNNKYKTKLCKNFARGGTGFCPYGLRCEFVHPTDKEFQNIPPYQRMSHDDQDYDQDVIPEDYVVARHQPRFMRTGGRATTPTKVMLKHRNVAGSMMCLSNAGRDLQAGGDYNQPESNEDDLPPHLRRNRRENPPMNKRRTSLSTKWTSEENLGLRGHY
# EBV gp42 inh: EBV gp42 inhibition; Fluorescence polarization binding assay, mP read-out; Q1HVG2; inhibition, % (tested at 21.74 µM); 220,000 tested, 0.42% active; in the data active means inhibition above about 50%
# Target sequence (Q1HVG2 whole entry, looked up): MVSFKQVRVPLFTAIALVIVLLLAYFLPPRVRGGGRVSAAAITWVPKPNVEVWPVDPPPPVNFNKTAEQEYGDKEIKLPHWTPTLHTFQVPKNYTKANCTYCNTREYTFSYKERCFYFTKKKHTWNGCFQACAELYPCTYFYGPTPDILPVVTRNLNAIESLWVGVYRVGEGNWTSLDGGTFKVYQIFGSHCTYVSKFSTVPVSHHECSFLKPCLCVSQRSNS
# RanGTP-Imp inh: inhibitors of RanGTP-importin-beta interaction, primary screen, biochemical, FRET, CFP-Ran, YFP-importin-beta, homogeneous | cell-free CFP-Ran/YFP-importin-beta FRET ratio | inhibition, % (test concentration not listed) | 300,000 tested, 1.1% active | AID 2216;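 active means more than half of the replicate wells show a fall in the fluorescence ratio signal beyond about 16%, limit read from the data, passing the limit was not always enough; inconclusive means exactly half of the replicate wells pass the set limit; inactive means fewer than half of replicates pass the limit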;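 further: 0% = DMSO wells and 100% = Ran loaded with GDP instead of GTP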
# * hit, by the source's call; ? = inconclusive; / = no result given.
SMILES,Runt-SMMHC FRET,LANA-H2A inh,Runt-CBFb FRET,MEX-5 binding,EBV gp42 inh,RanGTP-Imp inh
CCN1C/C(=C/c2cccs2)c2nc3ccccc3c(C(=O)O)c2C1,-30.5,11.3*,-6.6,-27.0*,27.9,-47.0
CS(=O)(=O)N(CC(=O)N1CCN(Cc2ccccc2)CC1)c1cccc([N+](=O)[O-])c1,/,1.0,/,4.4,/,-6.6
CCOc1ccccc1CN1CCNC(=O)C1CC(=O)NCCc1ccccn1 (configuration not stated),/,98.9*,/,-2.4,/,2.0
CCOc1ccc2nc(SCC(=O)NCC3CCCO3)c(C#N)cc2c1 (configuration not stated),/,-7.2,/,-1.0,/,3.4
CC1=CC(=C2N=C(c3ccccc3)OC2=O)C=C(C)O1,-7.3,8.0,-33.0,-35.0*,-55.3,9.4
Cc1cccn2c(=O)c3cc(C(=O)NCc4ccco4)c(=N)n(C4CCCCC4)c3nc12,/,1.4,/,-1.2,/,129.7*
CCCCn1c(-c2cccs2)nc2nc3ccccc3nc21,157.8*,1.7,18.9,-4.3,-7.3,2.8
CCc1ccc(CN2CCC(Oc3ccc(C(=O)N4CCCC4)cc3)CC2)cc1,/,-3.2,/,-3.7,/,3.8
COCCN(CCOC)C(=O)c1ccc(NS(=O)(=O)c2ccc3[nH]c(=O)[nH]c3c2)cc1,/,32.9*,/,-0.2,/,2.9
CC1CCCC(NC(=O)C2CCN(S(=O)(=O)N3CCOCC3)CC2)C1C (configuration not stated),-4.1,5.7,-1.2,1.0,-18.7,-3.2
O=C(Cn1cc(S(=O)(=O)Cc2cccc(F)c2)c2ccccc21)N1CCOCC1,/,2.9,/,1.3,/,0.7
N#Cc1c(N)n(CCOC(=O)c2cccc(Br)c2)c2nc3ccccc3nc12,51.2*,-2.8,25.9,-1.8,-12.2,?
CC1(C)CC(=O)C(N=Nc2ccc(S(=O)(=O)N3CCOCC3)cc2)=C(O)C1,-5.6,0.0,2.8,-0.8,3.6,0.3
CC(C)CCc1noc(CN2CCC(CCN3CCCC3=O)CC2)n1,-2.0,10.7*,-2.5,1.4,-5.2,0.1
CCOC(=O)/C=c1\s/c(=C\c2ccc3cc(OC)ccc3c2)c(=O)n1CC(=O)NCC1CCCO1 (configuration not stated),-225.4,-4.2,-123.0,-47.1*,-44.5,6.4
CC1(O)C(=O)C=C2C=C(C3CC3)OC=C2C1=O (configuration not stated),/,-0.7,/,-60.4*,/,-7.5
CN(C(=O)N1CCN(c2ccccn2)CC1)c1ccccc1,-5.1,2.5,/,1.4,-14.0,3.2
O=C(CNC(=O)c1ccccc1F)NCCN1C(=O)S/C(=C\c2ccc3c(c2)OCO3)C1=O,/,28.0*,/,/,/,/
O=C(OCC(=O)N1CCCC1)c1cc2c(cc1[N+](=O)[O-])OCCO2,/,-0.6,/,/,/,/
COC(=O)C1=CNC=C(C(=O)OC)C1c1ccc(C(=O)OC)cc1,70.9*,4.1,28.5,3.3,-4.8,5.5
Cc1nc(N2CCCCC2)c2sc(=S)n(C)c2n1,0.8,1.3,-0.1,-1.3,-5.4,-0.6
O=[N+]([O-])c1cc2cccnc2c2ncccc12,0.4,6.1,-0.5,-9.6,-8.1,7.7
O=C(O)c1ccc2c3c(ncnc13)-c1ccccc1C2=O,-18.4,6.4,13.9,?,76.0*,-1.7
O=C(CCCCCN1C(=O)c2ccccc2C1=O)Oc1ccc2c3c(c(=O)oc2c1)CCC3,13.0,-15.0,10.1,1.0,-9.1,4.0
Cc1nc2ccn(Cc3ccccc3)c(=O)c2cc1C(=O)N1CCN(c2ccc(F)cc2)CC1,/,-3.3,/,-2.9,/,69.1*
SMILES,Runt-SMMHC FRET,LANA-H2A inh,Runt-CBFb FRET,MEX-5 binding,EBV gp42 inh,RanGTP-Imp inh
CC1CCN(Cc2c(C(=O)O)nnn2-c2nonc2N)CC1,1.6,0.4,-0.7,-1.5,-5.5,-1.3
COCCNc1ncnc2c1cnn2-c1ccc(Cl)cc1,-0.4,20.4*,/,0.4,5.4,1.0
NC(=O)c1snnc1-c1ccccc1,-1.2,-6.8,0.9,-28.6*,-13.8,-1.9
CN1CCC(N(C)CC(=O)Nc2cccc(Oc3ccccc3)c2)CC1,0.7,0.8,-0.7,0.4,-21.3,0.1
COc1ccc(CC(=O)Nc2ccc(F)c(F)c2F)cc1S(=O)(=O)N1CCOCC1,/,140.0*,/,/,/,/
NNC(=O)c1cnn(Cc2ccccc2)c1N,-5.0,-2.7,0.2,-4.6,-6.4,-0.5
CN1C=CC=C/C1=C1/N=C(c2ccccc2)OC1=O,-0.8,-5.7,-0.7,2.1,-0.1,0.3
Oc1ccc(-c2nc(-c3ccc(O)c(O)c3)cs2)cc1,27.7,3.4,31.2,-68.0*,0.0,0.1
Cc1ccc(NC(=O)C2CCCN2C(=O)OC(C)(C)C)cc1C (configuration not stated),0.5,3.8,0.2,3.5,-18.1,?
Cc1ccc(N=Cc2nc(-c3ccc(C)cc3)oc2O)cc1,-16.5,/,-14.2,-42.4*,-19.0,8.4
COc1ccc(C2=C/C(=C\c3ccccc3OC(C)=O)C(=O)O2)cc1,/,2.4,/,4.1,/,35.4*
Cc1ccc(-n2c(-c3cccs3)nc3nc4ccccc4nc32)cc1,-86.4,2.4,-0.2,-0.3,0.1,0.8
Cc1ccc(-c2nnc(-c3cccc(NC(=O)c4cccs4)c3)o2)cc1,-1.1,0.2,-0.5,-3.3,-21.4,4.4
CC(C)(C)c1ccc(C(=O)C2CCCN(C(=O)c3ccccn3)C2)cc1 (configuration not stated),/,/,/,0.8,/,-4.2
O=C(CSc1nc(-c2ccc(F)cc2)nc2c1Cc1ccccc1O2)Nc1cccc(C(=O)O)c1,-16.6,/,36.6,2.0,71.1*,-4.5
Cc1nnc(N2C(=O)C(O)=C(C(=O)c3ccco3)C2c2ccc(C(C)(C)C)cc2)s1 (configuration not stated),-60.4,8.7,-8.3,-5.4,39.7,-10.2
COc1cccc(NC(=O)CN2C(=O)COc3ccc(S(=O)(=O)N4CCC(C)CC4)cc32)c1,/,-5.8,/,-0.1,/,3.4
N#Cc1c(NC(=O)c2ccc(Br)o2)n(-c2ccccc2)c2nc3ccccc3nc12,81.0*,2.9,37.5,-7.7,-1.9,162.3*
O=C1NC(c2ccco2)Nc2sc3c(c21)CCN(Cc1ccccc1)C3 (configuration not stated),58.7*,3.3,49.4,/,6.2,/
